Measured values: ChEMBL document CHEMBL4261631, “Synthetic thiosemicarbazones as a new class of Mycobacterium tuberculosis protein tyrosine phosphatase A inhibitors” (Bioorg Med Chem, 2018)

Key:
[1] = biological target: T1, Low molecular weight protein-tyrosine phosphatase A (Mycobacterium tuberculosis, UniProt P9WIA1); test: Inhibition of recombinant Mycobacterium tuberculosis PtpA using p-nitrophenyl phosphate as substrate preincubated for 10 mins followed by substrate addition and measured every minute for 10 mins by UV-VIS spectrophotometric analysis
T1 sequence (P9WIA1 whole entry): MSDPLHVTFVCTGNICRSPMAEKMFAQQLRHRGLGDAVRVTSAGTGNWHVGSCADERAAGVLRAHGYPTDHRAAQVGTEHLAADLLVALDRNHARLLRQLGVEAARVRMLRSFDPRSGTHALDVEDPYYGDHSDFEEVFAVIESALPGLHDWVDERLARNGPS
Method in brief: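 Recombinant Mtb PtpA at 50 nM in 20 mM imidazole pH 7.0, premixed with inhibitor (0.5–50 µM, DMSO ≤4% v/v) 10 min at 37 °C. Started with 10 mM pNPP. A410 read each min for 10 min at 37 °C. Residual activity from 7 min minus 2 min absorbance versus no-inhibitor wells. IC50 by linear regression of % inhibition versus concentration. Triplicate, mean ± SD of three experiments.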

[2] = biological target: T2, Phosphotyrosine protein phosphatase (Mycobacterium tuberculosis, UniProt A0A045ISB3); test: Inhibition of recombinant Mycobacterium tuberculosis PtpB using p-nitrophenyl phosphate as substrate preincubated for 10 mins followed by substrate addition and measured every minute for 10 mins by UV-VIS spectrophotometric analysis
T2 sequence (A0A045ISB3 whole entry): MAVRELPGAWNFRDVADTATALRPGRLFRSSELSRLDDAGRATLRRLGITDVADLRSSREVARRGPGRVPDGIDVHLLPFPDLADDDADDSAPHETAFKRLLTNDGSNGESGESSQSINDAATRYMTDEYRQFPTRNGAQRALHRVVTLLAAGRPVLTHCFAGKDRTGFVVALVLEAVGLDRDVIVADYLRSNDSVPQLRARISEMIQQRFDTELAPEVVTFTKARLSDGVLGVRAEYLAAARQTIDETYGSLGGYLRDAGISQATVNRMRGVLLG
Method in brief: (§1)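 Recombinant PTP at PtpB 50 nM, LYP 169 nM, PTP-PEST 205 nM or PTP1B 38 nM, in 20 mM imidazole pH 7.0. Inhibitor (0.5–50 µM, DMSO ≤4% v/v) premixed with enzyme 10 min at 37 °C. Started with 10 mM pNPP. A410 each min for 10 min. Activity from 7 min minus 2 min. IC50 by linear regression. Triplicate.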

[3] = biological target: T3, Tyrosine-protein phosphatase non-receptor type 1 (Homo sapiens, UniProt P18031); test: Inhibition of recombinant human Ptp1B using p-nitrophenyl phosphate as substrate preincubated for 10 mins followed by substrate addition and measured every minute for 10 mins by UV-VIS spectrophotometric analysis; method in brief: as §1
T3 sequence (P18031 whole entry): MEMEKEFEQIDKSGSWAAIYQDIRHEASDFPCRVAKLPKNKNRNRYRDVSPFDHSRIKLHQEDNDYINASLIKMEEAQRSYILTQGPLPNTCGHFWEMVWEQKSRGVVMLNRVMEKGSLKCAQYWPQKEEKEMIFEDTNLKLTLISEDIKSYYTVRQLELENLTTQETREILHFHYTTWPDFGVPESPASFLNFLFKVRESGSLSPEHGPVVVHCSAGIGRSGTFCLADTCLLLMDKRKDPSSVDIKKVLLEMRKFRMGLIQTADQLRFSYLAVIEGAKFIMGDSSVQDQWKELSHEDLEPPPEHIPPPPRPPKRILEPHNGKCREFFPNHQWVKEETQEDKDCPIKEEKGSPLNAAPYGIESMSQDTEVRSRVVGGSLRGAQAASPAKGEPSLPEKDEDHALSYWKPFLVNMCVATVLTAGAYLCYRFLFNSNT

[4] = biological target: Tyrosine-protein phosphatase YopH (Yersinia enterocolitica, UniProt P15273); test: Inhibition of recombinant Yersinia enterocolitica YopH using p-nitrophenyl phosphate as substrate preincubated for 10 mins followed by substrate addition and measured every minute for 10 mins by UV-VIS spectrophotometric analysis
[5] = biological target: T4, Tyrosine-protein phosphatase non-receptor type 22 (Homo sapiens, UniProt Q9Y2R2); test: Inhibition of recombinant human LYP using p-nitrophenyl phosphate as substrate preincubated for 10 mins followed by substrate addition and measured every minute for 10 mins by UV-VIS spectrophotometric analysis; method in brief: as §1
T4 sequence (Q9Y2R2 whole entry): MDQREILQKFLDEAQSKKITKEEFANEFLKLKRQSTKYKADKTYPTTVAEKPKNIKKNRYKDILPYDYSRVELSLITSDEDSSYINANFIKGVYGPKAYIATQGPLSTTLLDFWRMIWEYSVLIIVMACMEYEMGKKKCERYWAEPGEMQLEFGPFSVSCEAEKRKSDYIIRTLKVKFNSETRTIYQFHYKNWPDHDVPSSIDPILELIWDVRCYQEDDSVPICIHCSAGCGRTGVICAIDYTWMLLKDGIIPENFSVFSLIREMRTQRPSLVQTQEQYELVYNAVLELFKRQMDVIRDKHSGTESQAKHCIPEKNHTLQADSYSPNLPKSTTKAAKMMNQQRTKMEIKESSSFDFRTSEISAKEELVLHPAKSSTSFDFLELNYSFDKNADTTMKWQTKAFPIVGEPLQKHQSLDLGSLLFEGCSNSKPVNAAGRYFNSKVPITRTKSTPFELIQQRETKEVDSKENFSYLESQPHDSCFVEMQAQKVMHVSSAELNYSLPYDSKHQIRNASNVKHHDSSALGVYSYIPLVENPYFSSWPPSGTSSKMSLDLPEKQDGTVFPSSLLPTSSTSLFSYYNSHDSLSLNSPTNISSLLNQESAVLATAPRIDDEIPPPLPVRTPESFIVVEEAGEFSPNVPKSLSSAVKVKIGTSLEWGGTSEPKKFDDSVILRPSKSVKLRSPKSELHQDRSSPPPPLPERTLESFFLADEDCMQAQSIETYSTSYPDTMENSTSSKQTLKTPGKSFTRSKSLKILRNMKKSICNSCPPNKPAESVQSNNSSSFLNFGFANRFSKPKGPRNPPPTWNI

[6] = Selectivity index, ratio of IC50 for recombinant human Ptp1B to IC50 for recombinant Mycobacterium tuberculosis PtpA
Method in brief: (§2)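 Selectivity index calculated as IC50 for PtpB, LYP, PTP-PEST or PTP1B divided by IC50 for PtpA. Both IC50 values come from pNPP hydrolysis at 37 °C with 10 min enzyme–inhibitor premix and A410 readout, using 0.5–50 µM inhibitor.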

[7] = Selectivity index, ratio of IC50 for recombinant Yersinia enterocolitica YopH to IC50 for recombinant Mycobacterium tuberculosis PtpA
[8] = Selectivity index, ratio of IC50 for recombinant human PTP-PEST to IC50 for recombinant Mycobacterium tuberculosis PtpA; method in brief: as §2
[9] = Selectivity index, ratio of IC50 for recombinant human LYP to IC50 for recombinant Mycobacterium tuberculosis PtpA; method in brief: as §2
[10] = biological target: T1, Low molecular weight protein-tyrosine phosphatase A; test: Non-competitive inhibition of Mycobacterium tuberculosis PtpA using p-nitrophenyl phosphate as substrate by Michaelis-Menten plot analysis
Method in brief: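 Mtb PtpA-catalysed pNPP hydrolysis with pNPP varied 0.2–20 mM at each of three inhibitor concentrations. Rates expressed as specific activity (µmol pNPP min-1 mg-1). Vmax and Km fitted to Michaelis–Menten equation. Ki from non-linear fits to competitive or non-competitive inhibition equation, at least three independent experiments.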

Chain of Tyrosine-protein phosphatase YopH (P15273 whole entry): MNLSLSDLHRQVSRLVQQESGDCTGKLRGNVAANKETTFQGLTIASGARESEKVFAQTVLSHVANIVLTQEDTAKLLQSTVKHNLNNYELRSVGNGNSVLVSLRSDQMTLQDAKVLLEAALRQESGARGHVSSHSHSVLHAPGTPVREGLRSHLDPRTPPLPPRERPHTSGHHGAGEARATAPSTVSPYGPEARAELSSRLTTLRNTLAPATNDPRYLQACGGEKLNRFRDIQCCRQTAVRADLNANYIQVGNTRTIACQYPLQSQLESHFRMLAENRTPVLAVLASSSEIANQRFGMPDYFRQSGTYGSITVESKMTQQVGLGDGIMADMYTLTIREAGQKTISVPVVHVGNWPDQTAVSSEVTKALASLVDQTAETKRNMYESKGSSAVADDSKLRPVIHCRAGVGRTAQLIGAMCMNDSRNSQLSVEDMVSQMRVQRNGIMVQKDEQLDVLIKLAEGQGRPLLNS

| SMILES | IC50 [1] [µM] | IC50 [2] [µM] | IC50 [3] [µM] | IC50 [4] [µM] | IC50 [5] [µM] | Ratio IC50 [6] | Ratio IC50 [7] | Ratio IC50 [8] | Ratio IC50 [9] | Ki [10] [µM] |
| --- | --- | --- | --- | --- | --- | --- | --- | --- | --- | --- |
| Cc1ccc(NC(=S)N/N=C/c2ccc(-c3cc(C(F)(F)F)ccc3Cl)o2)cc1 | 9.1 | 30.3 | 38.2 | 6.9 | > 50 | 4.2 | 0.8 | > 5.5 | > 5.5 | – |
| S=C(N/N=C/c1ccc(-c2ccccc2)cc1)Nc1cccc2ccccc12 | 7.4 | 17.6 | > 50 | 6.5 | > 50 | > 6.8 | 0.9 | > 6.8 | > 6.8 | 5.6 |
| O=[N+]([O-])c1ccc(/C=N/NC(=S)Nc2cccc3ccccc23)cc1 | 9.5 | 18.4 | 17 | 7.1 | > 50 | 1.8 | 0.7 | > 5.3 | > 5.3 | 1.2 |
| FC(F)(F)c1ccc(Cl)c(-c2ccc(/C=N/NC(=S)Nc3cccc4ccccc34)o2)c1 | 2.9 | 6.2 | 9.4 | 2.6 | > 50 | 3.2 | 0.9 | 5.4 | > 10.3 | 1.7 |
